Measurements taken from ChEMBL document CHEMBL4689842, “EUbOPEN Chemogenomics Library wave 1” (2021).

Test system: Fibroblast
Assay: Multiplex assay against human fibroblast
Format: toxicity, cell-based
Summary of the method: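 Phenotypes for tubulin, mitochondrial mass and membrane permeability are expressed as per cents of healthy-nucleus cells. Cells were stained live at seeding with Hoechst33342, BioTracker Green Microtubule Cytoskeleton Dye, MitoTracker Red and Annexin V Alexa Fluor 680, then imaged after compound addition on a CQ1 microscope at 37°C and 5% CO2. Machine-learning gating in CellPathfinder separated Hoechst high-intensity objects from normal cells, divided normal cells by nuclear state (healthy, pyknosed, fragmented) and divided pyknosed cells into mitotic or apoptotic.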

[1] = 12 h, 1 µM, compound concentration 1 uM, replicate 1
[2] = 12 h, 1 µM, compound concentration 1 uM, replicate 2
[3] = 12 h, 10 µM, compound concentration 10 uM, replicate 1
[4] = 12 h, 10 µM, compound concentration 10 uM, replicate 2
[5] = 24 h, 1 µM, compound concentration 1 uM, replicate 1
[6] = 24 h, 1 µM, compound concentration 1 uM, replicate 2
[7] = 24 h, 10 µM, compound concentration 10 uM, replicate 1
[8] = 24 h, 10 µM, compound concentration 10 uM, replicate 2
[9] = 48 h, 1 µM, compound concentration 1 uM, replicate 1
[10] = 48 h, 1 µM, compound concentration 1 uM, replicate 2
[11] = 48 h, 10 µM, compound concentration 10 uM, replicate 1
[12] = 48 h, 10 µM, compound concentration 10 uM, replicate 2

## CCOc1cc(C(=O)N2CCC(N3CCN(C)CC3)CC2)ccc1Nc1ncc2c(n1)N(C1CCCC1)c1ccccc1C(=O)N2C
[1]
  Population Apoptotic (%): 57%
  Population Fragmented Nuclei (%): 27%
  Population Healthy Nuclei (%): 42%
  Population Hoechst High Intensity Objects (%): 13%
  Population Membrane Permeable-Phenotype (%): 19%
  Population Mitochondria Different-Phenotype (%): 27%
  Population Mitotic Cells (%): 42%
  Population Normal (%): 86%
  Population Pyknosed Nuclei (%): 30%
  Population Tubulin-Different-Phenotype (%): 60%
  Total Cell Count: 200
[2]
  Population Apoptotic (%): 75%
  Population Fragmented Nuclei (%): 6%
  Population Healthy Nuclei (%): 80%
  Population Hoechst High Intensity Objects (%): 10%
  Population Membrane Permeable-Phenotype (%): 4%
  Population Mitochondria Different-Phenotype (%): 76%
  Population Mitotic Cells (%): 25%
  Population Normal (%): 89%
  Population Pyknosed Nuclei (%): 12%
  Population Tubulin-Different-Phenotype (%): 48%
  Total Cell Count: 67
[3]
  Population Apoptotic (%): 58%
  Population Fragmented Nuclei (%): 30%
  Population Healthy Nuclei (%): 44%
  Population Hoechst High Intensity Objects (%): 19%
  Population Membrane Permeable-Phenotype (%): 20%
  Population Mitochondria Different-Phenotype (%): 56%
  Population Mitotic Cells (%): 41%
  Population Normal (%): 80%
  Population Pyknosed Nuclei (%): 25%
  Population Tubulin-Different-Phenotype (%): 86%
  Total Cell Count: 84
[4]
  Population Apoptotic (%): 92%
  Population Fragmented Nuclei (%): 21%
  Population Healthy Nuclei (%): 50%
  Population Hoechst High Intensity Objects (%): 6%
  Population Membrane Permeable-Phenotype (%): 93%
  Population Mitochondria Different-Phenotype (%): 97%
  Population Mitotic Cells (%): 7%
  Population Normal (%): 93%
  Population Pyknosed Nuclei (%): 27%
  Population Tubulin-Different-Phenotype (%): 100%
  Total Cell Count: 69
[5]
  Population Apoptotic (%): 62%
  Population Fragmented Nuclei (%): 29%
  Population Healthy Nuclei (%): 49%
  Population Hoechst High Intensity Objects (%): 11%
  Population Membrane Permeable-Phenotype (%): 12%
  Population Mitochondria Different-Phenotype (%): 17%
  Population Mitotic Cells (%): 37%
  Population Normal (%): 88%
  Population Pyknosed Nuclei (%): 20%
  Population Tubulin-Different-Phenotype (%): 42%
  Total Cell Count: 205
[6]
  Population Apoptotic (%): 22%
  Population Fragmented Nuclei (%): 16%
  Population Healthy Nuclei (%): 72%
  Population Hoechst High Intensity Objects (%): 5%
  Population Membrane Permeable-Phenotype (%): 5%
  Population Mitochondria Different-Phenotype (%): 65%
  Population Mitotic Cells (%): 77%
  Population Normal (%): 94%
  Population Pyknosed Nuclei (%): 11%
  Population Tubulin-Different-Phenotype (%): 27%
  Total Cell Count: 71
[7]
  Population Apoptotic (%): 76%
  Population Fragmented Nuclei (%): 41%
  Population Healthy Nuclei (%): 26%
  Population Hoechst High Intensity Objects (%): 28%
  Population Membrane Permeable-Phenotype (%): 21%
  Population Mitochondria Different-Phenotype (%): 85%
  Population Mitotic Cells (%): 23%
  Population Normal (%): 71%
  Population Pyknosed Nuclei (%): 32%
  Population Tubulin-Different-Phenotype (%): 92%
  Total Cell Count: 74
[8]
  Population Apoptotic (%): 88%
  Population Fragmented Nuclei (%): 10%
  Population Healthy Nuclei (%): 30%
  Population Hoechst High Intensity Objects (%): 11%
  Population Membrane Permeable-Phenotype (%): 100%
  Population Mitochondria Different-Phenotype (%): 96%
  Population Mitotic Cells (%): 11%
  Population Normal (%): 88%
  Population Pyknosed Nuclei (%): 59%
  Population Tubulin-Different-Phenotype (%): 100%
  Total Cell Count: 85
[9]
  Population Apoptotic (%): 78%
  Population Fragmented Nuclei (%): 37%
  Population Healthy Nuclei (%): 51%
  Population Hoechst High Intensity Objects (%): 15%
  Population Membrane Permeable-Phenotype (%): 13%
  Population Mitochondria Different-Phenotype (%): 8%
  Population Mitotic Cells (%): 21%
  Population Normal (%): 84%
  Population Pyknosed Nuclei (%): 10%
  Population Tubulin-Different-Phenotype (%): 43%
  Total Cell Count: 213
[10]
  Population Apoptotic (%): 100%
  Population Fragmented Nuclei (%): 29%
  Population Healthy Nuclei (%): 67%
  Population Hoechst High Intensity Objects (%): 18%
  Population Membrane Permeable-Phenotype (%): 14%
  Population Mitochondria Different-Phenotype (%): 20%
  Population Mitotic Cells (%): 0%
  Population Normal (%): 81%
  Population Pyknosed Nuclei (%): 3%
  Population Tubulin-Different-Phenotype (%): 63%
  Total Cell Count: 116
[11]
  Population Apoptotic (%): 88%
  Population Fragmented Nuclei (%): 35%
  Population Healthy Nuclei (%): 26%
  Population Hoechst High Intensity Objects (%): 25%
  Population Membrane Permeable-Phenotype (%): 33%
  Population Mitochondria Different-Phenotype (%): 41%
  Population Mitotic Cells (%): 11%
  Population Normal (%): 75%
  Population Pyknosed Nuclei (%): 37%
  Population Tubulin-Different-Phenotype (%): 66%
  Total Cell Count: 60
[12]
  Population Apoptotic (%): 93%
  Population Fragmented Nuclei (%): 34%
  Population Healthy Nuclei (%): 46%
  Population Hoechst High Intensity Objects (%): 32%
  Population Membrane Permeable-Phenotype (%): 5%
  Population Mitochondria Different-Phenotype (%): 78%
  Population Mitotic Cells (%): 6%
  Population Normal (%): 67%
  Population Pyknosed Nuclei (%): 18%
  Population Tubulin-Different-Phenotype (%): 89%
  Total Cell Count: 120

## CCCn1c(=O)c2[nH]c(-c3cnn(Cc4cccc(C(F)(F)F)c4)c3)nc2n(CC)c1=O [GS 6201]
[1]
  Population Apoptotic (%): 51%
  Population Fragmented Nuclei (%): 26%
  Population Healthy Nuclei (%): 32%
  Population Hoechst High Intensity Objects (%): 11%
  Population Membrane Permeable-Phenotype (%): 33%
  Population Mitochondria Different-Phenotype (%): 14%
  Population Mitotic Cells (%): 48%
  Population Normal (%): 88%
  Population Pyknosed Nuclei (%): 41%
  Population Tubulin-Different-Phenotype (%): 59%
  Total Cell Count: 95
[2]
  Population Apoptotic (%): 42%
  Population Fragmented Nuclei (%): 4%
  Population Healthy Nuclei (%): 88%
  Population Hoechst High Intensity Objects (%): 2%
  Population Membrane Permeable-Phenotype (%): 8%
  Population Mitochondria Different-Phenotype (%): 9%
  Population Mitotic Cells (%): 57%
  Population Normal (%): 97%
  Population Pyknosed Nuclei (%): 7%
  Population Tubulin-Different-Phenotype (%): 28%
  Total Cell Count: 75
[3]
  Population Apoptotic (%): 76%
  Population Fragmented Nuclei (%): 48%
  Population Healthy Nuclei (%): 18%
  Population Hoechst High Intensity Objects (%): 31%
  Population Membrane Permeable-Phenotype (%): 25%
  Population Mitochondria Different-Phenotype (%): 17%
  Population Mitotic Cells (%): 24%
  Population Normal (%): 68%
  Population Pyknosed Nuclei (%): 33%
  Population Tubulin-Different-Phenotype (%): 46%
  Total Cell Count: 221
[4]
  Population Apoptotic (%): 50%
  Population Fragmented Nuclei (%): 17%
  Population Healthy Nuclei (%): 77%
  Population Hoechst High Intensity Objects (%): 5%
  Population Membrane Permeable-Phenotype (%): 3%
  Population Mitochondria Different-Phenotype (%): 20%
  Population Mitotic Cells (%): 50%
  Population Normal (%): 94%
  Population Pyknosed Nuclei (%): 4%
  Population Tubulin-Different-Phenotype (%): 10%
  Total Cell Count: 98
[5]
  Population Apoptotic (%): 70%
  Population Fragmented Nuclei (%): 21%
  Population Healthy Nuclei (%): 42%
  Population Hoechst High Intensity Objects (%): 20%
  Population Membrane Permeable-Phenotype (%): 32%
  Population Mitochondria Different-Phenotype (%): 10%
  Population Mitotic Cells (%): 29%
  Population Normal (%): 79%
  Population Pyknosed Nuclei (%): 36%
  Population Tubulin-Different-Phenotype (%): 82%
  Total Cell Count: 83
[6]
  Population Apoptotic (%): 50%
  Population Fragmented Nuclei (%): 5%
  Population Healthy Nuclei (%): 90%
  Population Hoechst High Intensity Objects (%): 4%
  Population Membrane Permeable-Phenotype (%): 2%
  Population Mitotic Cells (%): 50%
  Population Normal (%): 95%
  Population Pyknosed Nuclei (%): 4%
  Population Tubulin-Different-Phenotype (%): 30%
  Total Cell Count: 81
[7]
  Population Apoptotic (%): 87%
  Population Fragmented Nuclei (%): 51%
  Population Healthy Nuclei (%): 24%
  Population Hoechst High Intensity Objects (%): 26%
  Population Membrane Permeable-Phenotype (%): 29%
  Population Mitochondria Different-Phenotype (%): 12%
  Population Mitotic Cells (%): 12%
  Population Normal (%): 73%
  Population Pyknosed Nuclei (%): 23%
  Population Tubulin-Different-Phenotype (%): 56%
  Total Cell Count: 224
[8]
  Population Apoptotic (%): 50%
  Population Fragmented Nuclei (%): 17%
  Population Healthy Nuclei (%): 72%
  Population Hoechst High Intensity Objects (%): 3%
  Population Membrane Permeable-Phenotype (%): 5%
  Population Mitochondria Different-Phenotype (%): 11%
  Population Mitotic Cells (%): 50%
  Population Normal (%): 96%
  Population Pyknosed Nuclei (%): 10%
  Population Tubulin-Different-Phenotype (%): 9%
  Total Cell Count: 139
[9]
  Population Apoptotic (%): 69%
  Population Fragmented Nuclei (%): 38%
  Population Healthy Nuclei (%): 41%
  Population Hoechst High Intensity Objects (%): 20%
  Population Membrane Permeable-Phenotype (%): 25%
  Population Mitochondria Different-Phenotype (%): 17%
  Population Mitotic Cells (%): 30%
  Population Normal (%): 79%
  Population Pyknosed Nuclei (%): 19%
  Population Tubulin-Different-Phenotype (%): 67%
  Total Cell Count: 84
[10]
  Population Apoptotic (%): 100%
  Population Fragmented Nuclei (%): 20%
  Population Healthy Nuclei (%): 76%
  Population Hoechst High Intensity Objects (%): 11%
  Population Membrane Permeable-Phenotype (%): 13%
  Population Mitochondria Different-Phenotype (%): 5%
  Population Mitotic Cells (%): 0%
  Population Normal (%): 89%
  Population Pyknosed Nuclei (%): 3%
  Population Tubulin-Different-Phenotype (%): 35%
  Total Cell Count: 100
[11]
  Population Apoptotic (%): 84%
  Population Fragmented Nuclei (%): 61%
  Population Healthy Nuclei (%): 26%
  Population Hoechst High Intensity Objects (%): 31%
  Population Membrane Permeable-Phenotype (%): 41%
  Population Mitochondria Different-Phenotype (%): 4%
  Population Mitotic Cells (%): 15%
  Population Normal (%): 68%
  Population Pyknosed Nuclei (%): 11%
  Population Tubulin-Different-Phenotype (%): 48%
  Total Cell Count: 234
[12]
  Population Apoptotic (%): 0%
  Population Fragmented Nuclei (%): 28%
  Population Healthy Nuclei (%): 67%
  Population Hoechst High Intensity Objects (%): 11%
  Population Membrane Permeable-Phenotype (%): 12%
  Population Mitochondria Different-Phenotype (%): 1%
  Population Mitotic Cells (%): 100%
  Population Normal (%): 88%
  Population Pyknosed Nuclei (%): 4%
  Population Tubulin-Different-Phenotype (%): 63%
  Total Cell Count: 109
